# Source: PubChem BioAssay
# Unmarked numbers belong to inactive results. Calls of active or inactive are those of the source.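 The calls were made as follows, unless noted: active = current rise at least 3 SD above the untreated control mean in each of two repeat wells; inactive = the rest.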
# Key:
# [1] = thallium flux activation in parental CHO cells, counter-screen for KCNQ1 potentiator project (AID 493006;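 active = duplicate-averaged activation above buffer control mean plus 5 SD of those controls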); settings: parental CHO-K1 cells, FluxOR thallium flux, at 10 µM; stronger effect = higher value
# In short: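 Material: untransfected host CHO-K1 cells with FluxOR thallium dye. Timing: overnight 37 °C plating, 90 min RT dye, 20 min compound. Detection: kinetic FluxOR fluorescence, 10 s baseline, 110 s after stimulus. Read-out basis: max-minus-min fluorescence over baseline, percent of buffer-to-R-L3 span. Replicates: duplicate wells per compound, percent values averaged.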
# [2] = molecular target: Potassium voltage-gated channel subfamily KQT member 1 (Homo sapiens) (UniProt P51787); assay: KCNQ1 potassium channel potentiators, confirmation, FluxOR thallium flux, CHO cells, duplicates (AID 493007;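 active = potentiation averaged over duplicate wells exceeding buffer-only control mean by more than 3 SD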;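 as to outcome: cells depolarized by a potassium plus thallium sulfate stimulus after compound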); settings: KCNQ1 cell line, FluxOR thallium flux fluorescence, at 10 µM; stronger effect = higher value, % of reference activator effect, buffer zero
# In short: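 Test system – KCNQ1-expressing CHO cell line · Incubation – FluxOR dye loading 90 min, compound exposure 20 min, room temperature · Detection – FluxOR Tl+ flux fluorescence, 10 s baseline plus 110 s recording · Controls – buffer-only wells as 0% and R-L3 activator as 100%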
# [3] = molecular target: Potassium voltage-gated channel subfamily KQT member 2 (Rattus norvegicus) (UniProt O88943); assay: rat KCNQ2 channel potentiation, selectivity assay for KCNQ1 potentiator project, KCNQ2-CHO-K1 cells (AID 493009;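 active = mean duplicate potentiation above the buffer control mean plus 5 SD of buffer wells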;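 also: assay conditions were tuned for KCNQ1 rather than KCNQ2 modulators; signal is max minus min fluorescence divided by baseline after thallium stimulus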); settings: FluxOR thallium flux fluorescence, at 10 µM; stronger effect = higher value, scaled: buffer 0, activator control 100
# [4] = molecular target: Potassium voltage-gated channel subfamily KQT member 1 (Homo sapiens) (UniProt P51787); assay: KCNQ1 channel current potentiators, confirmation, orthogonal assay for KCNQ1 potentiator project, IonWorks patch clamp, KCNQ1-CHO cells (AID 493184); settings: automated patch clamp current, at 10 µM; stronger effect = higher value
# In short: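 Read-out: Percent current increase versus pre-compound level | Assay system: CHO cells carrying KCNQ1 | Measured by: Automated perforated-patch electrophysiology | Medium: External bath solution at pH 7.4 | Dosing: One dose, 10 µM final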
# [5] = molecular target: Potassium voltage-gated channel subfamily E member 1 (Homo sapiens) + Potassium voltage-gated channel subfamily KQT member 1 (Homo sapiens) (UniProt P15382+P51787); assay: KCNQ1/KCNE1 complex potentiators, confirmation, selectivity assay for KCNQ1 potentiator project, thallium flux, CHO-K1 KCNQ1/E1 cells (AID 493186;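 active = mean duplicate activation above the buffer control mean plus 5 SD of those controls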); settings: FluxOR thallium flux, at 10 µM; stronger effect = higher value
# In short: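 Test system: CHO-K1 cells with KCNQ1/E1; dosing: one test concentration; signal: FluxOR Tl+ flux fluorescence, kinetic read; incubation: 90-min dye loading then 20-min compound exposure, both at room temperature; read-out basis: percent of R-L3 effect over buffer; replication: duplicate wells per compound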
# Sequence of Potassium voltage-gated channel subfamily KQT member 2 (Rattus norvegicus) (O88943 whole entry, looked up): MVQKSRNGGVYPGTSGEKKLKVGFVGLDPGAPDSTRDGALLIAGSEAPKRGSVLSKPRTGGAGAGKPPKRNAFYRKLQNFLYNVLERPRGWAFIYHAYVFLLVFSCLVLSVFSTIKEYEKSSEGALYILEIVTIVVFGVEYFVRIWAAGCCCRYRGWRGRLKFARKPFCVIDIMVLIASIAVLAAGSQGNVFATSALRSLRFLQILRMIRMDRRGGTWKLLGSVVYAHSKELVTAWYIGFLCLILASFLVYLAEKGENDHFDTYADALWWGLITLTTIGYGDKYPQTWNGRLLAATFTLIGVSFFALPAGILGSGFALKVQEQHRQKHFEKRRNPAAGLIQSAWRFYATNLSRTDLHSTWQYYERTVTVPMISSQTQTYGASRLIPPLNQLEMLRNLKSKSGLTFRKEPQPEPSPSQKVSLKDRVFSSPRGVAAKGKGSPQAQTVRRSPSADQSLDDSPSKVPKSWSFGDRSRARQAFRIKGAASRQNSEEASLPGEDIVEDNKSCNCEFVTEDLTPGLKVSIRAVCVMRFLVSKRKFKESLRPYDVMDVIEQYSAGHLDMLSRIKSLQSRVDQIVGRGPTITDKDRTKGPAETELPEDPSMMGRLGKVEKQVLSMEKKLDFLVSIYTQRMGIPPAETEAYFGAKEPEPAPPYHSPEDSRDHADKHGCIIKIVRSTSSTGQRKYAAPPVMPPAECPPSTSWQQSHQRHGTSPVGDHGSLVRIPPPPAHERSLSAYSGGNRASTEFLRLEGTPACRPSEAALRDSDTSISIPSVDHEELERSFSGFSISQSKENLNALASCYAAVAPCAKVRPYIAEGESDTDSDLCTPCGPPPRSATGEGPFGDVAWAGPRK
# Sequence of Potassium voltage-gated channel subfamily E member 1 (Homo sapiens) + Potassium voltage-gated channel subfamily KQT member 1 (Homo sapiens) (P51787 whole entry, looked up): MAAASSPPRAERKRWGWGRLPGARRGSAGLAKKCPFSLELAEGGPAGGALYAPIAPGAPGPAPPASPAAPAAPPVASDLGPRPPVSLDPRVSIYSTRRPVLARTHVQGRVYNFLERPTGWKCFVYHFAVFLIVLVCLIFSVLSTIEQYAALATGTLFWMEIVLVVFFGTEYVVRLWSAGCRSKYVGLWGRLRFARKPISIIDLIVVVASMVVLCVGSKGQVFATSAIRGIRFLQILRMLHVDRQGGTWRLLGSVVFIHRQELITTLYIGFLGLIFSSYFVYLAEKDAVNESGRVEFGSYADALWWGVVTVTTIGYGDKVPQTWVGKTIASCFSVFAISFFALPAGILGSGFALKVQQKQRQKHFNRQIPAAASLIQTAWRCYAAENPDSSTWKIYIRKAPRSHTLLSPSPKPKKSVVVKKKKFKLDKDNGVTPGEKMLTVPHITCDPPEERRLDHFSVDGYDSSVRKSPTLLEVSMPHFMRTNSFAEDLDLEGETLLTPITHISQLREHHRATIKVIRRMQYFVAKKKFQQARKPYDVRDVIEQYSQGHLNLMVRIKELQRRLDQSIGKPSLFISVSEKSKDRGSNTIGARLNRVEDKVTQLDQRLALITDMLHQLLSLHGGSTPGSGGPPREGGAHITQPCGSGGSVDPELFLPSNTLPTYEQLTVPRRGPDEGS
# Sequence of Potassium voltage-gated channel subfamily KQT member 1 (Homo sapiens) (P51787 whole entry, looked up): as above
Compound,outcome [1],potentiation [2],outcome [3],outcome [4],outcome [5],outcome [2],potentiation [3],activation [5]
CCOC(=O)Cn1c(C(=O)OCC)cc2sccc21,inactive,35.5% (active),inactive,inactive,inactive,,,
Oc1oc(-c2ccccc2)nc1/C=N/c1nccs1,inactive,29.5% (active),inactive,inactive,inactive,,,
Cc1cc(C)cc(OCC(=O)NNC(=O)c2cc3ccccc3o2)c1,inactive,,inactive,inactive,inactive,inactive,,
Cc1cc(C)c2c(=O)n(CC(=O)Nc3ccc(Cl)cc3)sc2n1,inactive,25% (active),inactive,inactive,inactive,,,
O=c1cc(-c2ccccc2)nc2cc(-c3ccco3)[nH]n12,inactive,,inactive,inactive,inactive,inactive,,
CCCOc1ccc(C(=O)NNC(=S)NC(=O)CC)cc1,inactive,,inactive,inactive,inactive,inactive,,
Cc1nc(=S)c2c([nH]1)-c1ccccc1CC21CCCCC1,inactive,84.5% (active),,inactive,inactive,,180% (active),
COc1cc(NC(=S)N2CCC(C(O)(c3ccccc3)c3ccccc3)CC2)cc(OC)c1,inactive,20.5% (active),,inactive,inactive,,156% (active),
CCN(C(=O)c1cc2c(=O)[nH]c3ccc(C)cc3c2s1)c1ccccc1F,inactive,25% (active),inactive,inactive,inactive,,,
CCN(CC(=O)Nc1c(F)cccc1F)C(=O)C1CCN(C(=O)c2ccc(Cl)cc2)CC1,inactive,,inactive,inactive,inactive,inactive,,
COCCCN1C(=O)C(=O)/C(=C(/O)c2ccc(C)cc2)C1c1ccccc1 (stereo not given),inactive,,inactive,inactive,inactive,inactive,,
OCCNCc1cc(Br)ccc1OCc1ccccc1Cl,inactive,,inactive,inactive,inactive,inactive,,
CCOC(=O)N/C(N)=N/c1nc2ccccc2s1,inactive,,inactive,inactive,inactive,inactive,,
Oc1c(Cl)cc(Cl)cc1/C=N/NC(=S)NC1CC2C=CC1C2 (stereo not given),inactive,,inactive,inactive,inactive,inactive,,
CCCC(=O)N(Cc1cccnc1)c1nc2c(OC)ccc(Cl)c2s1,inactive,51.5% (active),inactive,inactive,inactive,,,
Cc1cccc(C)c1OCc1cc(C(=O)N(C)Cc2cc(C3CC3)n[nH]2)no1,inactive,,inactive,inactive,inactive,inactive,,
CCCCCCOc1ccc(N2C(=O)CC(N3CCN(C(=O)c4ccco4)CC3)C2=O)cc1 (stereo not given),inactive,17.5% (active),inactive,inactive,inactive,,,
CCCC(=O)n1nc(-c2ccc(C)cc2)nc1NCc1ccco1,inactive,80% (active),,inactive,inactive,,148% (active),
NC(=Nc1ccc(Cl)cc1)c1ccccc1,inactive,,inactive,inactive,inactive,inactive,,
O=C(CNc1ccc(Br)cc1)NNC1=NCCC1,inactive,,,inactive,inactive,inactive,142% (active),
COc1cc(C(=O)CCN2CCC(c3ccccc3)C2)cc(OC)c1OC (stereo not given),inactive,,inactive,inactive,inactive,inactive,,
CCOC(=O)CSC(=S)NC(=O)c1ccc(OC)cc1,inactive,18.5% (active),,inactive,inactive,,147% (active),
S=C(Nc1ccc(Cl)cc1)c1nc2ccccc2s1,inactive,47.5% (active),inactive,inactive,,,,23.8% (active)
CC(C)c1ccc(OCC(=O)NNC(=S)NC(=O)c2cccs2)c(Br)c1,inactive,22% (active),inactive,inactive,inactive,,,
CC1=NOC(=O)/C1=C\c1ccc(-c2ccc(Cl)cc2Cl)o1,inactive,,inactive,inactive,inactive,inactive,,
Clc1ccc(C2=Nn3c(nnc3-c3n[nH]c4c3CCC4)SC2)cc1Cl,inactive,,inactive,inactive,inactive,inactive,,

Compound,outcome [1],potentiation [2],outcome [3],outcome [4],outcome [5],outcome [2],potentiation [3],activation [5]
Cc1ccc2[nH]c(=O)c(CN(CCCN(C)C)C(=S)NCCc3ccccc3)cc2c1,inactive,,inactive,inactive,inactive,inactive,,
CC1CCCCN1CCCNC(=O)Cn1ncc2c([nH]c3ccccc32)c1=O (stereo not given),inactive,,inactive,inactive,inactive,inactive,,
O=C(Nc1nc(-c2cc(F)ccc2F)cs1)c1ccccn1,inactive,,inactive,inactive,inactive,inactive,,
O=C(Nc1nnc(-c2ccccc2)o1)c1cc(Cl)sc1Cl,inactive,,,inactive,inactive,inactive,148% (active),
COc1cc(C(=O)Nc2ccc3c(c2)nc(C)n3C)cc(OC)c1OC,inactive,,inactive,inactive,inactive,inactive,,
COc1cc(-c2noc(C)c2-c2ccc(N(C)C)nc2)cc(OC)c1OC,inactive,,inactive,inactive,inactive,inactive,,
COc1cccc(/C=N/n2c(SC)nnc2-c2ccccc2)c1O,inactive,,inactive,inactive,inactive,inactive,,
O=C(COc1ccccc1)NC(=S)Nc1ccc(Br)cn1,inactive,41.5% (active),,inactive,,,206% (active),20.3% (active)
CCC1CCCCN1CCCNC(=O)CSc1nc2nc(C)c(Cc3ccccc3)c(C)n2n1 (stereo not given),inactive,,inactive,inactive,inactive,inactive,,
COc1ccc(OCCCC(=O)NNC(=O)CCN2CCN(c3ccccc3)CC2)cc1,inactive,19% (active),,inactive,inactive,,142% (active),
COc1ccccc1C(=O)NNC(=O)C(=O)NC(C)C,inactive,,inactive,inactive,inactive,inactive,,
CC(NC(=O)c1ccccc1Cl)C1CC2CCC1C2 (stereo not given),inactive,,inactive,inactive,inactive,inactive,,
S=c1[nH]c(-c2cccs2)cn1-c1ccccc1,inactive,26% (active),,inactive,inactive,,151% (active),
CCN(CC)C(=S)SCC(=O)Nc1nc(=O)c2ccccc2s1,inactive,,inactive,inactive,inactive,inactive,,
CC1Oc2ccccc2N(CC(=O)N2CCCCCC2)C1=O (stereo not given),inactive,27.5% (active),inactive,inactive,inactive,,,
CCOC(=O)SC1=N/C(=C\c2ccc(N(C)C)cc2)C(=O)S1,inactive,,inactive,inactive,,inactive,,15.3% (active)
O=C(NCc1ccccc1)c1ccc2c(c1)C(=O)N(Cc1cccnc1)C2=O,inactive,17.5% (active),inactive,inactive,inactive,,,
CC(C)(C)NCC(O)CON=C1c2ccccc2-c2ccccc21 (stereo not given),inactive,,inactive,inactive,,inactive,,15.2% (active)
COc1cc(OC)cc(-c2nnc(Nc3nc4c(F)cccc4s3)o2)c1,inactive,,inactive,inactive,inactive,inactive,,
CN(Cc1ccccc1)C(=S)NC(=O)c1ccccc1,inactive,21.5% (active),,inactive,inactive,,157% (active),
Cc1nn(Cc2ccc(Cl)cc2)c(C)c1NC(=O)c1cc(-c2ccco2)on1,inactive,,inactive,inactive,inactive,inactive,,
COc1ccc(C(=O)NNC(=O)C(=O)NCc2ccccc2)cc1,inactive,29% (active),,inactive,inactive,,144% (active),
O=C(N/C(=C\c1ccc([N+](=O)[O-])cc1)C(=O)N1CCCCC1)c1ccco1,inactive,,inactive,inactive,inactive,inactive,,
Cc1ccc(Nc2ccc([N+](=O)[O-])cn2)cc1Cl,inactive,,,inactive,inactive,inactive,144% (active),
CCOc1cccc(/C=N/NC(=O)C2CCCC2)c1O,inactive,,inactive,inactive,inactive,inactive,,
